Experimental findings from ChEMBL document CHEMBL4513216, “Probing the Open Global Health Chemical Diversity Library for Multistage-Active Starting Points for Next-Generation Antimalarials” (ACS Infect Dis, 2020) are described below.

This data set is described as follows: Toxicity liver stage against HepG2, at 10uM. Format: cell-based. On the set-up: test concentration 10 uM, cell line HepG2-A16-CD81EGFP. The following applies: human, HepG2-A16-CD81EGFP cells; read-out: INHIBITION
Summed up:
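Uninfected HepG2-A16-CD81EGFP cells, 3 × 10^3 per well, 1536-well, plated on prespotted compound at 10 μM final, parasite-free screening media added to match infected plates; puromycin 10 μM positive, DMSO 0.5% negative; run in parallel with 48 h PbLuc assay at 37 °C, 5% CO2; viability by CellTiter-Glo luminescence, normalized to controls.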
For `CCOC(=O)c1cnn(-c2cc(Oc3ccccc3)ncn2)c1N`, the cytotoxicity at 10 µM stood at 2.93%.

As for `CN(Cc1ccc(F)cc1)Cc1nc(-c2cnccn2)no1`, the cytotoxicity at 10 µM amounted to 1.27%.

With `CCC(NC(=O)CN(C)Cc1ccc(C)o1)c1ccc(Br)cc1` (configuration not stated), the cytotoxicity at 10 µM is 35.5%.

Consider `COCc1cccc(NC(=O)NCCCN(C)S(C)(=O)=O)c1`, for which the cytotoxicity at 10 µM is -0.561%.

In the case of `CN(C)c1cc(C(=O)NCC2(c3ccc(F)cc3)CC2)ccn1`, the cytotoxicity at 10 µM stood at 8.59%.

With `COc1ccc(O[C@H]2COCCN(C(=O)c3ccno3)C2)cc1`, the cytotoxicity at 10 µM is -2.41%.

Regarding `O=C(NC[C@H]1OC[C@@H](NCc2ccccc2F)[C@@H]1O)c1ccc(F)cc1`, the cytotoxicity at 10 µM was -1.26%.

`CC[C@H]1CN(S(C)(=O)=O)CC[C@H]1CC(=O)NCCSC`: the cytotoxicity at 10 µM came to 3.45%.

On to `Cc1occc(=O)c1OCC(=O)N1CCN(c2ccccc2)CC1`, for which the cytotoxicity at 10 µM was -2.88%.

For the compound `COC(=O)N1CCC(CNC(=O)C2CC2)CC1`, the cytotoxicity at 10 µM was -2.82%.

Turning to `CN(CC(=O)NCC(F)(F)F)C(=O)c1ccc(=O)[nH]c1`, the cytotoxicity at 10 µM is -4.39%.

For the compound `CCN1C(=O)CCC12CCCN(S(=O)(=O)c1cccc(C)c1)CC2` (configuration not stated), the cytotoxicity at 10 µM is -4.54%.

`CC(C)N1[C@@H](C(=O)NCC2CC2)C[C@@H]2CN(Cc3ccco3)C[C@@H]21`: the cytotoxicity at 10 µM was determined as 3.41%.

On to `COCCNC(=O)C1CN(C(N)=O)Cc2ccnn2C1` (configuration not stated), for which the cytotoxicity at 10 µM was determined as 0.0039%.

With `O=C(CSC1CCc2ccccc2NC1=O)Nc1ccc(CCO)cc1` (configuration not stated), the cytotoxicity at 10 µM is -3.77%.

For the compound `CN1CCN(C(=O)c2cc(-c3cccs3)cs2)CC1`, the cytotoxicity at 10 µM turned out to be 3.51%.

For the compound `CNC(=O)CCc1cc(C2CCCCN2C)nc(C)n1` (configuration not stated), the cytotoxicity at 10 µM is -0.956%.

Regarding `CN(CCn1cncc1-c1cnc(N2CCOCC2)nc1)C1CCCC1`, the cytotoxicity at 10 µM is 7.25%.

`CO[C@@H]1CCC[C@@H](N(C)C(=O)c2cn3cc(C)ccc3n2)[C@H]1O`: the cytotoxicity at 10 µM is 0.829%.

For the compound `CC(C)CCNC(=O)C1CCCN1C(=O)Nc1cccc(F)c1` (configuration not stated), the cytotoxicity at 10 µM was -1.04%.

Regarding `Cc1csc(C(=O)N2CCC3(CC(N(C)c4ccncn4)C3)C2)c1` (configuration not stated), the cytotoxicity at 10 µM is -11.2%.

On to `CC(c1ccco1)N(C(=O)c1cccc(C#N)c1)C1CC1` (configuration not stated), for which the cytotoxicity at 10 µM turned out to be 1.18%.

Turning to `NC(=O)c1cnc(NCC(=O)NCc2ccco2)c(Cl)c1`, the cytotoxicity at 10 µM worked out at 3.97%.

In the case of `CC(OCc1ccccc1)C(=O)NC1CCN(CC(N)=O)CC1` (configuration not stated), the cytotoxicity at 10 µM was -3.45%.

As for `Cc1nc2cc(F)ccc2cc1C(=O)N1CCN(CC(C)O)CC1` (configuration not stated), the cytotoxicity at 10 µM came out at 2.49%.

On to `O=C(COCCOc1ccccc1)NC1CCN(c2ccccn2)CC1`, for which the cytotoxicity at 10 µM is -4.56%.

As to `OC(CNCc1nnc2ccccn12)c1ccc2c(c1)OCO2` (configuration not stated), the cytotoxicity at 10 µM was 5.79%.

Turning to `COc1ccc(OCCNC(=O)CN(C)Cc2nnc(C)n2C)cc1`, the cytotoxicity at 10 µM was -10.3%.

In the case of `CCCN(CC(=O)NC)C(=O)c1ccc(-c2nc(C)cs2)cc1`, the cytotoxicity at 10 µM is -20.8%.

Consider `O=c1[nH]c(C2CCOC2)nc2cc(F)c(F)cc12` (configuration not stated), for which the cytotoxicity at 10 µM is 9.66%.

With `CC(C)c1nn(C)c(N(C)C)c1CNCc1ccnc(N(C)C)c1`, the cytotoxicity at 10 µM was 1.36%.

As to `CCOc1ccc(Cl)cc1CCNC(=O)c1ccc(=O)n(C)c1`, the cytotoxicity at 10 µM was 3.31%.

`Cc1cc(C2CCCN(Cc3noc(Cc4ccccc4)n3)C2)n[nH]1` (configuration not stated): the cytotoxicity at 10 µM was determined as 3.65%.

For `CCc1n[nH]c(C2CN(CC(=O)N(C)Cc3ccco3)CCO2)n1` (configuration not stated), the cytotoxicity at 10 µM is 1.07%.

As to `CC1(C)CN(C(=O)c2occc2COc2cccc(C#N)c2)CCO1`, the cytotoxicity at 10 µM stood at 8.18%.

On to `Cn1cc(C2(C)CN(c3ncccc3C#N)CCO2)cn1` (configuration not stated), for which the cytotoxicity at 10 µM turned out to be 4.48%.

Turning to `CCCS(=O)(=O)N1CCC(NCc2c(C)nn(C)c2OC)CC1`, the cytotoxicity at 10 µM is 7.01%.

For the compound `CCc1nc(CCNC(=O)Nc2cc(C(N)=O)ccc2OC)cs1`, the cytotoxicity at 10 µM amounted to 1.43%.

For the compound `CN(Cc1nnc(C2CC2)n1C)C1CCN(Cc2ccccc2)C1` (configuration not stated), the cytotoxicity at 10 µM is -4.45%.

Turning to `O=C(Cc1cccc(Cl)c1)Nc1cnccc1SCCCO`, the cytotoxicity at 10 µM was -7.04%.

As for `COc1cc(F)ccc1N(C)Cc1ccccn1`, the cytotoxicity at 10 µM was -1.84%.

For `O=C(NCc1ccncc1)N1CCSCC1CCO` (configuration not stated), the cytotoxicity at 10 µM was found to be 2.3%.

For `Cc1nnc(C(C)N(C)Cc2c(C)nn(-c3ccccc3)c2C)o1` (configuration not stated), the cytotoxicity at 10 µM was -4.73%.

For the compound `CN(C(=O)CNC(=O)CC(C)(C)C)C1CCN(c2ccccn2)CC1`, the cytotoxicity at 10 µM is 13.9%.

Take `O=C(C[S+]([O-])Cc1c(F)cccc1Cl)N1CCc2sccc2C1` (configuration not stated): the cytotoxicity at 10 µM is -0.784%.

Regarding `Cn1cc(C(C)(O)CNC(=O)c2ccc(Br)s2)cn1` (configuration not stated), the cytotoxicity at 10 µM was -52.7%.

Turning to `COc1c(CNC(C)C(=O)NC2CCCC2)c(C(C)C)nn1C` (configuration not stated), the cytotoxicity at 10 µM was -1.08%.

In the case of `Cc1nc(C2CCCN2CCCn2c(=O)oc3ccccc32)no1` (configuration not stated), the cytotoxicity at 10 µM turned out to be 6.91%.

For the compound `COc1ccc(CN(C)CC(=O)Nc2ccc3[nH]c(=O)[nH]c3c2)cc1F`, the cytotoxicity at 10 µM turned out to be 5.97%.

Take `CCc1ccc(NC(=O)C(C)N2CCN(Cc3ncc[nH]3)CC2)cc1` (configuration not stated): the cytotoxicity at 10 µM is -7.83%.

Turning to `Cc1[nH]ncc1C(=O)NCC(CO)Cc1ccc(Cl)cc1` (configuration not stated), the cytotoxicity at 10 µM was -0.0785%.

Turning to `CC(C)CNc1nnc(SC(C(=O)NCc2cccnc2)C(C)C)s1` (configuration not stated), the cytotoxicity at 10 µM was -5.9%.

On to `CC(C)(C)C(O)CN1CCN(CCOCC(F)(F)F)CC1` (configuration not stated), for which the cytotoxicity at 10 µM is -2.02%.

As to `Cc1ccc(C)n1-c1c(C(=O)NCC(C)N(C)C)cnn1C` (configuration not stated), the cytotoxicity at 10 µM was found to be 15.9%.

As for `c1csc(N2CCN(Cc3nnnn3C3CC3)CC2)n1`, the cytotoxicity at 10 µM amounted to 8.96%.

Consider `CCN(C)CC1CCN(C(=O)Nc2ccc(-c3cc[nH]n3)cc2)C1` (configuration not stated), for which the cytotoxicity at 10 µM is -6.25%.

Consider `O=S(=O)(NCCc1c[nH]c2ccc(F)cc12)C1CCOCC1`, for which the cytotoxicity at 10 µM is 4.13%.

In the case of `COc1ccc(OC)c(CNc2nnc(C(C)(C)C)o2)c1`, the cytotoxicity at 10 µM was -6.1%.

Consider `CC(Cn1cccn1)NCc1csc(-c2ccc3c(c2)OCO3)n1` (configuration not stated), for which the cytotoxicity at 10 µM was -26%.

Regarding `O=C(Nc1ccc(N2CCCC2)nc1)N1CCc2sccc2C1`, the cytotoxicity at 10 µM is -16.6%.

Turning to `c1ccc2c(N3CCCCC3Cn3cncn3)ncnc2c1` (configuration not stated), the cytotoxicity at 10 µM was determined as 4.16%.

For the compound `CC(C)(C)c1nnc(CN2CCN(S(C)(=O)=O)CC2)o1`, the cytotoxicity at 10 µM is -4.32%.

Take `Cc1c(CC(=O)N2CCN(CC(F)(F)F)CC2)nnn1-c1ccccc1`: the cytotoxicity at 10 µM is -14.8%.

As for `CC1CCN(CCNC(=O)c2ccccc2N2CCOCC2)CC1`, the cytotoxicity at 10 µM was -6.05%.

With `CCc1nc(C)sc1CN1CC[C@@](O)(C2CCOCC2)[C@H](C)C1`, the cytotoxicity at 10 µM amounted to 1.71%.

Consider `CSCCC(=O)N1CCCCC1CCn1cccn1` (configuration not stated), for which the cytotoxicity at 10 µM is -1.94%.

For `CN(C)C(Cn1ccnc1-c1nccn1C)c1ccccc1Cl` (configuration not stated), the cytotoxicity at 10 µM was -0.0184%.

As to `Cc1ccc(C2(O)CCN(C(=O)c3sccc3S(N)(=O)=O)CC2)nc1`, the cytotoxicity at 10 µM is -3.3%.

Turning to `Cc1nc(C(C)Nc2ncnc3c2CCNCC3)c(C)s1` (configuration not stated), the cytotoxicity at 10 µM was -6.64%.

As to `CCn1ccnc1CN(C)C1CCCN(Cc2ccccc2F)C1` (configuration not stated), the cytotoxicity at 10 µM was 4.77%.

Take `CC(C)N1CC(C(=O)N2CCC(Oc3ccccc3Cl)CC2)CC1=O` (configuration not stated): the cytotoxicity at 10 µM is -3.21%.

For the compound `CCN1CCC2(CCC1=O)CN(C1CCOCC1)CCN2C` (configuration not stated), the cytotoxicity at 10 µM was -1.14%.

With `Cc1nn(C)cc1Cn1c(=O)c(C)nc2ccccc21`, the cytotoxicity at 10 µM is -1.21%.

Take `Cc1nc[nH]c1-c1nnc(SCC(=O)O)n1-c1ccccc1C(F)(F)F`: the cytotoxicity at 10 µM turned out to be 0.0448%.

On to `CCNc1nc(C)c(C(=O)N2CCN(c3ncccc3C)CC2)s1`, for which the cytotoxicity at 10 µM was 3.77%.

For `CCN1CCCC1CNC(=O)c1cc(COc2ccccc2F)[nH]n1` (configuration not stated), the cytotoxicity at 10 µM is -4.17%.

As to `CC(C)c1ccc(OCC(=O)N(C)C)cc1`, the cytotoxicity at 10 µM is -2.82%.

For `CN(C)c1ccc(CCNC(=O)C2CCC(=O)N(C3CCCC3)C2)cc1` (configuration not stated), the cytotoxicity at 10 µM is 20.8%.

`Cc1ccc([C@@H]2CN(S(=O)(=O)N(C)C)C[C@H]2N(C)C)cc1`: the cytotoxicity at 10 µM is 2.47%.

As to `COc1ccc(C)cc1CN1CCOC(Cn2nc(C)nc2C)C1` (configuration not stated), the cytotoxicity at 10 µM was -2.47%.

Turning to `Cc1nc(CN2CCCC(N(C)CCCc3ccccc3)C2)no1` (configuration not stated), the cytotoxicity at 10 µM was -0.704%.

With `O=C(NC1CC1)N1CCN(c2cnccn2)CC1`, the cytotoxicity at 10 µM is -7.39%.

Consider `CN(C)CC(=O)N1CCN(CC(O)c2ccc(F)cc2)CC1` (configuration not stated), for which the cytotoxicity at 10 µM is -9.11%.

Turning to `Clc1snnc1CN1CCCC1Cn1cncn1` (configuration not stated), the cytotoxicity at 10 µM was -20.7%.

As to `Cc1cc(C)n(C2CCCN(C(=O)CCOc3ccccc3F)C2)n1` (configuration not stated), the cytotoxicity at 10 µM is -6.19%.

Regarding `COc1cc(S(=O)(=O)N2CCc3ccc(Cl)cc32)cc(C(=O)O)c1OC`, the cytotoxicity at 10 µM was -1.34%.

Turning to `CCn1cnnc1CNC(=O)N1CCC(CN2CCOCC2)CC1`, the cytotoxicity at 10 µM is -7%.

As to `CC(Cc1cccc(Cl)c1)NC(=O)Nc1cnn(CC(N)=O)c1` (configuration not stated), the cytotoxicity at 10 µM is -15%.

On to `Cc1ccc(-c2nc(CC(=O)N3CCN(c4cnccn4)CC3)cs2)o1`, for which the cytotoxicity at 10 µM was -13%.

On to `CCc1nc(CN2CCCN(CC(O)c3ccccc3)CC2)no1` (configuration not stated), for which the cytotoxicity at 10 µM was -14%.

In the case of `CC(NC(=O)NCCCN(C(C)C)S(C)(=O)=O)c1ccncc1` (configuration not stated), the cytotoxicity at 10 µM is -14.9%.

Regarding `O=C(CCC1CCCO1)NS(=O)(=O)c1ccc(Cl)cc1` (configuration not stated), the cytotoxicity at 10 µM is -9.36%.

With `Cn1cc([C@@H]2CN(S(C)(=O)=O)C[C@H]2N)c2ccncc21`, the cytotoxicity at 10 µM was 2.61%.

For the compound `c1ccc(CN2CCNCC(Cc3cnccn3)C2)cc1` (configuration not stated), the cytotoxicity at 10 µM is -8.65%.

`c1cc(CN2CCN3C[C@H](Oc4cncnc4)C[C@H]3C2)ccn1`: the cytotoxicity at 10 µM is -108%.

`O=C(c1ccccc1)N1CCOC2(CCN(Cc3cccs3)CC2)C1`: the cytotoxicity at 10 µM worked out at 0.64%.

As for `CC[C@@H]1N(Cc2ccoc2)CCC[C@]12CCC(=O)N2CCOC`, the cytotoxicity at 10 µM was 11%.
